In ChEMBL document CHEMBL3425441 (J Med Chem, 2015):

Legend:
[1] = Cytotoxicity against human U937 cells assessed as cell death after 72 hrs by sulforhodamine B assay; settings: U-937, 72 h
[2] = Metabolic stability in rat liver microsomes at 10 uM after 3 hrs by LC/MS analysis; format: ADME; settings: read-out: Stability
[3] = test system: Mus musculus; assay: Toxicity in C57BL/6 mouse at 200 mg/kg, ip measured over 24 hrs; format: organism-based; design: dose 200 mg/kg, route intraperitoneal; settings: in vivo
Procedure, shortened: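 Tolerability: C57BL/6 mice aged 8-10 weeks, n = 3 per cohort, given a single 200 mg/kg i.p. dose formulated at 5 mg/mL in 200 mg/mL HPβCD, pH 5.5. Signs classed as excitatory or depressive and graded mild to severe.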

[4] = Metal chelating activity of the compound assessed as zinc complex formation after 5 mins by EGTA fluorescence titration Assay; format: physicochemical
[5] = molecular target: Caspase-3/Caspase-7 (Homo sapiens) (UniProt P42574+P55210); assay: Activation of Caspase 3/7 in human U937 cells assessed as cleavage of Ac-DEVD-AFC at 30 uM after 16 hrs by fluorescence assay relative to control; format: cell-based; settings: U-937
[6] = test system: U-937; assay: Induction of apoptosis in human U937 cells assessed as early apoptotic cells at 50 uM after 12 hrs by annexin V-FITC/propidium iodide staining-based flow cytometric analysis (reference value: 2%); format: functional
[7] = test system: U-937; assay: Induction of apoptosis in human U937 cells assessed as late apoptotic cells at 50 uM after 12 hrs by annexin V-FITC/propidium iodide staining-based flow cytometric analysis (reference value: 2%); format: functional
[8] = test system: U-937; assay: Induction of apoptosis in human U937 cells assessed as necrotic cells at 50 uM after 12 hrs by annexin V-FITC/propidium iodide staining-based flow cytometric analysis relative to control; format: functional
[9] = test system: U-937; assay: Induction of apoptosis in human U937 cells assessed as viable cells at 50 uM after 12 hrs by annexin V-FITC/propidium iodide staining-based flow cytometric analysis (reference value: 96%); format: functional; settings: U-937, 12 h, read-out: Activity
[10] = test system: Jurkat; assay: Cytotoxicity against human Jurkat cells assessed as cell death after 72 hrs by sulforhodamine B assay; format: functional, cell-based
Procedure, shortened: (§1)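 Jurkat plated at 25,000 cells/well; GL-1 and EL4 at 15,000 cells/well. Nine half-log doses, 0.01–100 µM, in triplicate. SRB staining after TCA fixation, absorbance 510 nm. Percent death normalized to a positive death control (100%) and DMSO (0%). Logistic fit gives IC50, mean of three experiments ± s.e.m.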

[11] = Cytotoxicity against dog GL1 cells assessed as cell death after 72 hrs by sulforhodamine B assay; format: functional, cell-based; settings: Canis lupus familiaris; procedure, shortened: as §1
[12] = Cytotoxicity against dog OSW cells assessed as cell death after 72 hrs by sulforhodamine B assay; format: functional, cell-based; settings: Canis lupus familiaris
[13] = test system: EL4; assay: Cytotoxicity against mouse EL4 cells assessed as cell death after 72 hrs by sulforhodamine B assay; format: functional, cell-based; settings: EL4, 72 h; procedure, shortened: as §1
[14] = test system: Serum; assay: Drug uptake in C57/BL6 mouse serum at 25 mg/kg, iv measured after 8 hrs by LC/MS/MS analysis; format: ADME, organism-based; design: dose 25 mg/kg, route intravenous; settings: in vivo
Procedure, shortened: (§2)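 Mouse PK: C57/BL6 mice, n = 2 per cohort per time point, 25 mg/kg given by tail vein injection or oral gavage; formulated at 5 mg/mL in 200 mg/mL HPβCD, pH 5.5. Mice sacrificed at set times, blood collected, EDTA plasma frozen at -80°C. Levels measured by LC/MS/MS (Polar-RP column, formic acid/methanol gradient, negative ESI) against an internal standard.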

[15] = test system: Mus musculus; assay: Elimination half life in C57/BL6 mouse at 25 mg/kg, iv and po by LC/MS/MS analysis; format: ADME, organism-based; design: dose 25 mg/kg, route oral; settings: in vivo
[16] = AUC in C57/BL6 mouse at 25 mg/kg, iv by LC/MS/MS analysis; format: ADME, organism-based; design: dose 25 mg/kg, route intravenous; settings: plasma
[17] = AUC in C57/BL6 mouse at 25 mg/kg, po by LC/MS/MS analysis; format: ADME, organism-based; design: dose 25 mg/kg, route oral; settings: plasma
[18] = Oral bioavailability in C57/BL6 mouse at 25 mg/kg by LC/MS/MS analysis; format: ADME, organism-based; settings: in vivo
[19] = test system: Liver microsome; assay: Drug metabolism in rat liver microsomes assessed as formation of N-dealkylated, dihydroxylated and multiple monooxygenated products at 10 uM after 3 hrs by LC/MS analysis; format: ADME
[20] = Elimination half life in dog at 1 mg/kg, iv; format: ADME, organism-based, Canis lupus familiaris; design: dose 1 mg/kg, route intravenous; settings: in vivo, read-out: beta t1/2 (converted)
[21] = test system: Serum; assay: Drug uptake in C57/BL6 mouse serum at 25 mg/kg, iv measured after 5 to 6 hrs by LC/MS/MS analysis; format: ADME, organism-based; design: dose 25 mg/kg, route intravenous; settings: in vivo; procedure, shortened: as §2

Caspase-3/Caspase-7 (Homo sapiens), sequence (P42574 whole entry, looked up): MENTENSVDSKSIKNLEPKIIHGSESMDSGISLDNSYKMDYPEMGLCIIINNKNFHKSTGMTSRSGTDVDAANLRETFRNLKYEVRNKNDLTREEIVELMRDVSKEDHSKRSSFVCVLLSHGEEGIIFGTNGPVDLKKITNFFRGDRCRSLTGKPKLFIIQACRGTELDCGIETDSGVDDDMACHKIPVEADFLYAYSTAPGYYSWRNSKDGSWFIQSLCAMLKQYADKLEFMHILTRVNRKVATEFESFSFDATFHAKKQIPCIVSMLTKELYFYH
Caspase-3/Caspase-7 (Homo sapiens), sequence (P55210 whole entry, looked up): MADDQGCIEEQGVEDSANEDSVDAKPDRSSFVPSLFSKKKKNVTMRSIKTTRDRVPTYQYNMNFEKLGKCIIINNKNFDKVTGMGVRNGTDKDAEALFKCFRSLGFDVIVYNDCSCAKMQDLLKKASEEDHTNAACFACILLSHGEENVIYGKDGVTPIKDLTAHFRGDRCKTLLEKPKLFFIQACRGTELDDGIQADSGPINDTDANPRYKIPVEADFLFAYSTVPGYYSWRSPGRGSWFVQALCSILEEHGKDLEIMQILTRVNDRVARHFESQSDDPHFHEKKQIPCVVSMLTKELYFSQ

O=C(CN1CCN(Cc2ccccc2)CC1)N/N=C/c1cc(F)ccc1O
IC50 [1]: 17 µM | remaining at 3 h, 10 µM [2]: 64%

CCCc1cccc(/C=N/NC(=O)CN2CCN(Cc3ccc(F)cc3)CC2)c1O
IC50 [1]: 10 µM | remaining at 3 h, 10 µM [2]: 24%

C=CCc1cccc(/C=N/NC(=O)CN2CCN(Cc3ccc(F)cc3)CC2)c1O
IC50 [1]: 11.1 µM | remaining at 3 h, 10 µM [2]: 31%

C=CCc1cc(F)cc(/C=N/NC(=O)CN2CCN(C(=O)c3ccccc3)CC2)c1O
IC50 [1]: 8.6 µM | remaining at 3 h, 10 µM [2]: 93% | Activity [3]: Non-toxic | Kd [4]: 0.00107 µM | Activity [5]: 67% | Activity [6]: 20% | Activity [7]: 19% | Activity [8]: 7% | viability at 50 µM [9]: 54% | IC50 [10]: 4.1 µM | IC50 [11]: 3.4 µM | IC50 [12]: 10 µM | IC50 [13]: 7.3 µM | Drug uptake [14]: Active | beta t1/2 [15]: 2.008 h | AUC [16]: 4850 ng·h/mL | AUC [17]: 428 ng·h/mL | bioavailability [18]: 8.5%

C=CCc1cccc(/C=N/NC(=O)CN2CCN(Cc3ccccc3)CC2)c1O [PAC-1]
IC50 [1]: 10.2 µM | remaining at 3 h, 10 µM [2]: 38% | Drug metabolism [19]: metabolite_detected | Activity [3]: Toxic | half-life [20]: 2.1 h | Kd [4]: 0.00128 µM | Activity [5]: 87% | Activity [6]: 22% | Activity [7]: 19% | Activity [8]: 5% | viability at 50 µM [9]: 54% | IC50 [10]: 4.4 µM | IC50 [11]: 3 µM | IC50 [12]: 10 µM | IC50 [13]: 6.5 µM | Drug uptake [21]: Not Active | beta t1/2 [15]: 0.41 h | AUC [16]: 3510 ng·h/mL | AUC [17]: 527 ng·h/mL | bioavailability [18]: 15.1%

CCCc1cccc(/C=N/NC(=O)CN2CCN(Cc3ccc(S(N)(=O)=O)cc3)CC2)c1O
remaining at 3 h, 10 µM [2]: 61%

CCCc1cc(F)cc(/C=N/NC(=O)CN2CCN(Cc3ccc(F)cc3)CC2)c1O
IC50 [1]: 7.5 µM | remaining at 3 h, 10 µM [2]: 48%

C=CCc1cc(F)cc(/C=N/NC(=O)CN2CCN(Cc3ccccc3)CC2)c1O
IC50 [1]: 9.5 µM | remaining at 3 h, 10 µM [2]: 56%

CCCc1cc(F)cc(/C=N/NC(=O)CN2CCN(C(=O)c3ccc(C(F)(F)F)cc3)CC2)c1O
remaining at 3 h, 10 µM [2]: 64%

O=C(CN1CCN(C(=O)c2ccc(C(F)(F)F)cc2)CC1)N/N=C/c1cc(F)ccc1O
IC50 [1]: 8.7 µM | remaining at 3 h, 10 µM [2]: 87% | Activity [3]: Non-toxic

CCCc1cc(F)cc(/C=N/NC(=O)CN2CCN(Cc3ccc(S(N)(=O)=O)cc3)CC2)c1O
remaining at 3 h, 10 µM [2]: 62%

C=CCc1cc(F)cc(/C=N/NC(=O)CN2CCN(C(=O)c3ccc(C(F)(F)F)cc3)CC2)c1O
remaining at 3 h, 10 µM [2]: 90%

C=CCc1cc(F)cc(/C=N/NC(=O)CN2CCN(C(=O)c3ccc(C#N)cc3)CC2)c1O
remaining at 3 h, 10 µM [2]: 95% | Drug uptake [14]: Active

C=CCc1cccc(/C=N/NC(=O)CN2CCN(C(=O)c3ccccc3)CC2)c1O
IC50 [1]: 12.1 µM | remaining at 3 h, 10 µM [2]: 89%

O=C(CN1CCN(Cc2ccccc2)CC1)N/N=C/c1ccccc1
Kd [4]: > 1000 µM | Activity [5]: 3%

CCCc1cccc(/C=N/NC(=O)CN2CCN(Cc3ccc(C#N)cc3)CC2)c1O
IC50 [1]: 9 µM | remaining at 3 h, 10 µM [2]: 30%

C=CCc1cc(F)cc(/C=N/NC(=O)CN2CCN(C(=O)c3ccc(F)cc3)CC2)c1O
IC50 [1]: 8.5 µM | remaining at 3 h, 10 µM [2]: 92% | Activity [3]: Toxic

C=CCc1cccc(/C=N/NC(=O)CN2CCN(Cc3ccc(C(F)(F)F)cc3)CC2)c1O
remaining at 3 h, 10 µM [2]: 16%

CCCc1cccc(/C=N/NC(=O)CN2CCN(C(=O)c3ccccc3)CC2)c1O
IC50 [1]: 9.4 µM | remaining at 3 h, 10 µM [2]: 71%

C=CCc1cc(F)cc(/C=N/NC(=O)CN2CCN(Cc3ccc(S(N)(=O)=O)cc3)CC2)c1O
remaining at 3 h, 10 µM [2]: 89%

O=C(CN1CCN(C(=O)c2ccccc2)CC1)N/N=C/c1cc(F)ccc1O
IC50 [1]: 15.7 µM | remaining at 3 h, 10 µM [2]: 88%

CCCc1cccc(/C=N/NC(=O)CN2CCN(C(=O)c3ccc(C#N)cc3)CC2)c1O
IC50 [1]: 12.8 µM | remaining at 3 h, 10 µM [2]: 61%
